Published values gathered from unrelated publications.
Protocols differ between the studies behind these lines.
Cell line: K562
Read-out: cell growth or viability

COc1ccc(Nc2ncnc3c2ncn3Cc2ccc(C(=O)Nc3ccccc3N)cc2)cc1
IC50 (MTT; 72 h): > 50 µM

CC(C)[C@@H]1NC(=O)/C(=C/c2cnc[nH]2)NC1=O
IC50 (MTT): > 15 µM

O=c1cc(OCc2cc(-c3ccc(Cl)cc3Cl)no2)c2ccccc2o1
IC50 (MTS; 72 h): > 100 µM

CN1CCC(NC2CCc3[nH]c4c(C(N)=O)ccc(-c5ccccc5Cl)c4c3C2)CC1 (stereo not shown)
IC50: 0.0214 µM

CC(C)[C@@H]1NC(=O)[C@H](Cc2c[nH]cn2)NC1=O
IC50 (MTT): > 15 µM

COc1cccc2c1C(=O)c1c(O)c3c(c(O)c1C2=O)C[C@@](O)(C(=O)CO)C[C@@H]3O[C@H]1C[C@H](N)[C@H](O)[C@H](C)O1
IC50 (96 h): 0.13 µM

O=C(NO)c1ccc(Cn2cnc3c(Nc4ccc(Br)cc4F)ncnc32)cc1
IC50 (MTT; 72 h): 5.18 µM

c1ccc(-c2cc(CNc3cccc4cccnc34)on2)cc1
IC50 (MTS; 72 h): > 100 µM

O=C(NO)c1ccc(Cn2cnc3c(Nc4cccc([N+](=O)[O-])c4)ncnc32)cc1
IC50 (MTT; 72 h): 10.4 µM

FC(F)(F)c1ccc(-c2cc(CNc3cccc4cccnc34)on2)cc1
IC50 (MTS; 72 h): > 100 µM
